Compounds with a hit are over-represented: about 2.3% of the library has one in this group of screens.
TRPC4 block – inhibitors of mouse TRPC4 channel; AID 2247; HEK293 TRPC4beta/mu-opioid, DAMGO-evoked Fluo4 calcium flux; hits give low values; Q9QUQ5; actives 0.39% (n = 300,000); B-score at 10 µM;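 active = B-score over 3 SD under the library average, no early fluorescence shift, positive overall ratio signal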
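Assay system: HEK293 cells with stable TRPC4beta plus mu-opioid receptor expression; Probe or stimulus: DAMGO in two steps, submaximal then maximal; Dosing: single-point compound dosing; Measured by: Fluo4 calcium-dye fluorescence, kinetic read; Read-out basis: B score from integrated Fluo4 fluorescence ratio.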
TRPC4 agonist – activators of mouse TRPC4 channel | Q9QUQ5 | HEK293 TRPC4beta/mu-opioid, Fluo4 calcium fluorescence; hits give high values | B-score at 10 µM | actives 0.49% (n = 310,000);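 active = B-score above 5 SD of library B-scores, and initial fluorescence ratio not above library mean plus 5 SD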;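 note: positive B-score marks a calcium rise read as TRPC4 activation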
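Assay system – TRPC4beta and mu-opioid receptor HEK293 stable cells · Measured by – Fluo4 fluorescence, kinetic · Schedule – dye loading 45 min room temperature, 110 s kinetic read · Read-out – B-scored integrated calcium fluorescence ratio · Controls – buffer and maximal DAMGO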
TRPC6 inh – blocks the mouse TRPC6 cation channel | Q61143 | HEK293-TRPC6, membrane potential dye, ACh-evoked depolarization; hits give low values | B-score at 10 µM | actives 1.1% (n = 310,000) | AID 2553;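 active = B-score under library mean minus 3 SD, initial fluorescence not abnormally high, positive integrated signal ratio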;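 note: B-score derived from integrated fluorescence ratio over the kinetic read; more negative B-score means stronger inhibition of depolarization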
Target sequence (Q61143 whole entry, looked up): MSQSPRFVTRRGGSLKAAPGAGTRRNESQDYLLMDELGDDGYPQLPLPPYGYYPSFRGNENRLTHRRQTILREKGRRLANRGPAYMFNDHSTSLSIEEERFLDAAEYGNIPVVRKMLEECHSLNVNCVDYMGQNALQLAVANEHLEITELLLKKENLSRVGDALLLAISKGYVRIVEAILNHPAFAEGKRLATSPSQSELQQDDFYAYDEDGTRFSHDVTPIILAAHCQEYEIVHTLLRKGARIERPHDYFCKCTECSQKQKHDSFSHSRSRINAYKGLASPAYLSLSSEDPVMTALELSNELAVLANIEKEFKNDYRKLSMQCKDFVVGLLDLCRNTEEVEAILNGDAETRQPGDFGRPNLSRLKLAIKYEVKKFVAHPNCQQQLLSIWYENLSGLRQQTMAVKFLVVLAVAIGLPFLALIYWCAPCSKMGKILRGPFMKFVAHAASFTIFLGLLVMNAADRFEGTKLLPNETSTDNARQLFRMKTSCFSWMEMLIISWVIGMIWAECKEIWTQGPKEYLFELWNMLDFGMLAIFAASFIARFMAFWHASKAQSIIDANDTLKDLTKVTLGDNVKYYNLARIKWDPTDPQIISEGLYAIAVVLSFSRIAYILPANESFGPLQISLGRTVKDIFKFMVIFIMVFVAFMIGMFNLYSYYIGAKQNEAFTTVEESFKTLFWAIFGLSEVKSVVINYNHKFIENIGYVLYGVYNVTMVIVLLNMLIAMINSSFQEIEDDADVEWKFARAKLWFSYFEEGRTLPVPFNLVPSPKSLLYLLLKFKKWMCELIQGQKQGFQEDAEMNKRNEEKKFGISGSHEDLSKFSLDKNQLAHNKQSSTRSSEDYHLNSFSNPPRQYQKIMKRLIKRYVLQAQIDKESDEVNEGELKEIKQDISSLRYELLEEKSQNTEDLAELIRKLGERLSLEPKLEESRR
TRPC4 PAM – TRPC4 (mouse) allosteric potentiation; HEK293 TRPC4beta/mu-opioid, DAMGO EC20, Fluo-4 Ca2+ flux; hits give high values; actives 0.42% (n = 310,000); AID 2227; B-score at 10 µM; Q9QUQ5;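 active = B-score of calcium response area above 5 SD of library B-scores, with initial fluorescence ratio within 5 SD of library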;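 note: B-score of integrated fluorescence ratio over time as area under calcium response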
TRPC6 activator – activates the mouse TRPC6 cation channel. Q61143. HEK293-TRPC6 membrane potential dye fluorescence; hits give high values. B-score at 10 µM. actives 0.13% (n = 310,000);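 active = B-score of the integrated fluorescence ratio above library mean plus 3 SD, and starting fluorescence ratio within library mean plus 5 SD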;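 note: higher score means more depolarization so channel activation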
TRPC4 sel inh 2 – second selectivity test of TRPC6 inhibitors: effect on mouse TRPC4; shares compounds with TRPC6 inh; HEK293 TRPC4/MOR, membrane potential dye fluorescence; channel activated by saturating DAMGO dose; inhibition, % at 10 µM; actives 42% (n = 920); AID 2776;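 active = compounds whose fluorescence signal differed from control wells by over 3 SD, either direction, in both duplicate plates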
TRPC4 spec – tests whether TRPC6 inhibitors also affect mouse TRPC4. AID 2777. HEK293 TRPC4/mu-opioid, membrane potential fluorescence. actives 61% (n = 920). shares compounds with TRPC6 inh. activity change, negative = inhibition, % at 10 µM;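 active = rise or fall in signal beyond 3 SD of buffer-only wells in both replicate plates, either sign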;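 note: integrated kinetic ratio of fluorescence range over baseline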
HEK293 MPD ctr 2-1 – second counter-screen for TRPC6 inhibitors: parental HEK293 cells; shares compounds with TRPC6 inh; parental HEK293 membrane potential dye fluorescence; maximal acetylcholine challenge after compound addition; signal change vs control, % at 10 µM; actives 31% (n = 920); AID 2779;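 active = membrane potential signal moving either way by over 3 SD of the maximum-effect control, in both duplicate plates, meaning non-specific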
HEK293 MPD ctr-1 – counter-screen for TRPC6 inhibitors: effect in parental HEK293 cells | actives 60% (n = 920) | parental HEK293 membrane potential dye fluorescence | membrane potential signal change, % at 10 µM | shares compounds with TRPC6 inh | AID 2780;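 active = membrane potential signal shifting up or down by more than 3 SD of buffer-only wells, on both duplicate plates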
HEK293 MPD ctr-2 – counter-screen for TRPC6 modulators: effect in parental HEK293 cells; shares compounds with TRPC6 inh; membrane potential dye fluorescence; membrane potential signal change, % at 10 µM; actives 51% (n = 2,400); AID 488924;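 active = membrane potential signal moves up or down beyond 5 SD from buffer-only wells, on both duplicate plates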
HEK293 MPD ctr 2-2 – second check of TRPC6 modulator effects in parental HEK293 cells; shares compounds with TRPC6 inh; membrane potential dye fluorescence; after compound, maximal acetylcholine stimulation; inhibition, % at 10 µM; actives 14% (n = 2,400);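 active = membrane potential signal drops by more than 5 SD from the mean control signal, in both duplicate plates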;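 note: plate controls were acetylcholine ECmax control wells for no effect and buffer only wells for full effect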
TRPC4 ctr mod – tests whether TRPC6 modulators also affect mouse TRPC4 | shares compounds with TRPC6 inh | actives 69% (n = 2,400) | HEK293 TRPC4/mu-opioid, membrane potential fluorescence | percent change from control (negative = decrease, positive = increase), % at 10 µM | AID 488927;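 active = membrane potential signal moved up or down beyond 5 SD of buffer control wells, in both duplicate plates, actives on both sides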;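 note: plate controls were assay buffer wells for no effect and DAMGO maximal-effect wells for full effect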
TRPC4/MOR inh 2 – second check of whether TRPC6 modulators also affect mouse TRPC4; shares compounds with TRPC6 inh; HEK293 TRPC4/mu-opioid, membrane potential dye fluorescence; stimulated with maximal-effect DAMGO; inhibition, % at 10 µM; actives 55% (n = 2,400);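 active = drop in membrane potential signal beyond 5 SD of the control wells in both duplicate plates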;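 note: TRPC4 counter screen for TRPC6 hits run under conditions tuned for TRPC6 not TRPC4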
TRPC6 inh conf – mouse TRPC6 inhibitor confirmation | shares compounds with TRPC6 inh | HEK293-TRPC6, membrane potential dye, ACh-evoked depolarization | inhibition, % at 10 µM | actives 43% (n = 3,300);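 active = fluorescence ratio falls more than 5 SD below the full-stimulation control mean, in both duplicate runs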;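 note: integrated fluorescence ratio of peak minus minimum over baseline after agonist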
TRPC6 act confirm – confirmation of mouse TRPC6 activators. shares compounds with TRPC6 inh. HEK293-TRPC6 membrane potential dye fluorescence, FDSS. activation, % at 10 µM. actives 11% (n = 2,800). AID 488961;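 active = ratio signal rise beyond 5 SD above unstimulated control wells' mean, seen in both duplicate runs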;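 note: plate controls were buffer EC0 wells for no effect and acetylcholine ECmax response for full effect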
Starred values were filed as active, the others as inactive.

Screening O=[N+]([O-])c1ccccc1-c1cc(-c2ccccc2)cc(-c2ccccc2)[n+]1Cc1ccccc1Cl returned TRPC4 block inactive, TRPC4 agonist inactive, TRPC6 inh -5.7*, TRPC4 PAM inactive, TRPC6 activator inactive, HEK293 MPD ctr-2 inactive, HEK293 MPD ctr 2-2 inactive, TRPC4 ctr mod -8.5%*, TRPC4/MOR inh 2 inactive, TRPC6 inh conf inactive and TRPC6 act confirm inactive.
`CC(C)[N+](C)(CCC(C(N)=O)(c1ccccc1)c1ccccc1)C(C)C` gave TRPC4 block inactive, TRPC4 agonist inactive, TRPC6 inh -6.6*, TRPC4 PAM inactive, TRPC6 activator inactive, HEK293 MPD ctr-2 inactive, HEK293 MPD ctr 2-2 101%*, TRPC4 ctr mod inactive, TRPC4/MOR inh 2 inactive, TRPC6 inh conf 88%* and TRPC6 act confirm inactive.
For C[N+]1(C)[C@@H]2CC[C@H]1CC(OC(=O)[C@@H](CO)c1ccccc1)C2 (stereo not given in full) the results were TRPC4 block inactive, TRPC4 agonist inactive, TRPC6 inh -7.7*, TRPC4 PAM inactive, TRPC6 activator inactive, TRPC4 sel inh 2 inactive, TRPC4 spec inactive, HEK293 MPD ctr 2-1 -38%*, HEK293 MPD ctr-1 inactive, TRPC6 inh conf 96%* and TRPC6 act confirm inactive.
`Cc1cc(OCC(=O)N2C[C@H]3C[C@@H](C2)c2cccc(=O)n2C3)c2c(C)cc(=O)oc2c1` gave TRPC4 block inactive, TRPC4 agonist inactive, TRPC6 inh inactive, TRPC4 PAM inactive and TRPC6 activator inactive.
`CC12CC3CC(C)(C1)CC(N)(C3)C2` gave TRPC4 block inactive, TRPC4 agonist inactive, TRPC6 inh inactive, TRPC4 PAM inactive and TRPC6 activator inactive.
For C[N+]1(C)[C@@H]2CC[C@H]1CC(OC(=O)C(c1ccccc1)c1ccccc1)C2 (stereo not given in full) the results were TRPC4 block inactive, TRPC4 agonist inactive, TRPC6 inh -5.3*, TRPC4 PAM inactive, TRPC6 activator inactive, HEK293 MPD ctr-2 inactive, HEK293 MPD ctr 2-2 91%*, TRPC4 ctr mod inactive, TRPC4/MOR inh 2 inactive, TRPC6 inh conf 96%* and TRPC6 act confirm inactive.
Screening Cc1cc(C)c(Cn2c(C(=O)O)c(C=O)c3ccccc32)c(C)c1 returned TRPC4 block inactive, TRPC4 agonist inactive, TRPC6 inh inactive, TRPC4 PAM inactive and TRPC6 activator inactive.
CCC(C)/C=C(C)/C=C/C1=CC2=C(Cl)C(=O)C(C)(OC(C)=O)C(=O)C2=CO1 (stereo not given) was read as TRPC4 block inactive, TRPC4 agonist inactive, TRPC6 inh -6.5*, TRPC4 PAM inactive, TRPC6 activator inactive, HEK293 MPD ctr-2 -84%*, HEK293 MPD ctr 2-2 69%*, TRPC4 ctr mod -22%*, TRPC4/MOR inh 2 93%*, TRPC6 inh conf 88%* and TRPC6 act confirm inactive.
For Cc1ccc(CN2C3CCCC2CC(NC(=O)Nc2cccc(F)c2)C3)cc1 (stereo not given) the results were TRPC4 block inactive, TRPC4 agonist 53*, TRPC6 inh -6.5*, TRPC4 PAM inactive, TRPC6 activator inactive, HEK293 MPD ctr-2 inactive, HEK293 MPD ctr 2-2 inactive, TRPC4 ctr mod 26%*, TRPC4/MOR inh 2 96%* and TRPC6 inh conf 49%*.
CCOC(=O)C1CCCN(c2ccc([N+](=O)[O-])c3nonc23)C1 (stereo not given) was read as TRPC4 block inactive, TRPC4 agonist inactive, TRPC6 inh inactive, TRPC4 PAM inactive and TRPC6 activator inactive.
`CN1CCN(c2cc([N+](=O)[O-])ccc2Cl)CC1` gave TRPC4 block inactive, TRPC4 agonist inactive, TRPC6 inh inactive, TRPC4 PAM inactive and TRPC6 activator inactive.
For COC(=O)C1=C(c2cc3ccccc3o2)C[C@@H]2CC[C@H]1N2C(=O)NCCCOC(C)C the results were TRPC4 block inactive, TRPC4 agonist inactive, TRPC6 inh inactive, TRPC4 PAM inactive and TRPC6 activator inactive.
Cc1ccc(C2CC3CCC(C2)N3Cc2ccccc2F)cc1 (stereo not given) was read as TRPC4 block inactive, TRPC4 agonist inactive, TRPC6 inh inactive, TRPC4 PAM inactive, TRPC6 activator 13*, HEK293 MPD ctr-2 127%*, HEK293 MPD ctr 2-2 inactive, TRPC4 ctr mod 49%*, TRPC4/MOR inh 2 42%*, TRPC6 inh conf inactive and TRPC6 act confirm 58%*.
`CCN1C[C@@]2(COC)C3[C@@H](OC)[C@H]4[C@@H]1[C@@]3(C1C[C@@]3(O)[C@H](OC(=O)c5ccccc5)C1[C@]4(OC(C)=O)[C@@H](O)[C@H]3OC)[C@@H](OC)C[C@H]2O` (stereo not given in full) gave TRPC4 block inactive, TRPC4 agonist inactive, TRPC6 inh inactive, TRPC4 PAM inactive and TRPC6 activator inactive.
CC(C)(C)C(=O)OC[N+](C)(C)CCOC(=O)C(O)(c1ccccc1)C1CCCC1 (stereo not given) was read as TRPC4 block inactive, TRPC4 agonist inactive, TRPC6 inh -5.6*, TRPC4 PAM inactive, TRPC6 activator inactive, HEK293 MPD ctr-2 inactive, HEK293 MPD ctr 2-2 83%*, TRPC4 ctr mod inactive, TRPC4/MOR inh 2 inactive, TRPC6 inh conf 86%* and TRPC6 act confirm inactive.
